ChEMBL document CHEMBL4190344, “Synthesis of substituted phenanthrene-9-benzimidazole conjugates: Cytotoxicity evaluation and apoptosis inducing studies” (Eur J Med Chem, 2017)
Active and inactive are the calls of the source. No cut-off for these calls is given here.

Assays:
[1] = tested on: PC-3; assay: Cytotoxicity in human PC3 cells incubated for 48 hrs by MTT assay; type: functional, cell-based; settings: PC-3, 48 h
Method in brief: (§1)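 Cells (1 × 10^4/well) were seeded in medium with 10% FBS and left 24 h at 37 °C. Compound diluted in medium was then added, alongside a vehicle control, for 48 h. MTT (5 mg/mL stock) was added for 4 h, formazan dissolved in DMSO and absorbance read at 570 nm. IC50 taken as the concentration giving 50% inhibition.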

[2] = tested on: HCT-116; assay: Cytotoxicity in human HCT116 cells incubated for 48 hrs by MTT assay; type: functional, cell-based; settings: HCT-116, 48 h
Method in brief: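 Cells (1 × 10^4/well) were seeded in medium with 10% FBS and left 24 h at 37 °C. Compound diluted in medium was then added, alongside a vehicle control, for 48 h. MTT (5 mg/mL stock) was added for 4 h, formazan dissolved in DMSO and absorbance read at 570 nm.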

[3] = tested on: DU-145; assay: Cytotoxicity in human DU145 cells incubated for 48 hrs by MTT assay; type: functional, cell-based; settings: DU-145, 48 h; method in brief: as §1
[4] = tested on: MDA-MB-453; assay: Cytotoxicity in human MDA-MB-453 cells incubated for 48 hrs by MTT assay; type: functional, cell-based; settings: MDA-MB-453, 48 h; method in brief: as §1
[5] = tested on: BT-549; assay: Cytotoxicity in human BT549 cells incubated for 48 hrs by MTT assay; type: functional, cell-based; settings: BT-549, 48 h; method in brief: as §1
[6] = tested on: HCT-15; assay: Cytotoxicity in human HCT15 cells incubated for 48 hrs by MTT assay; type: functional, cell-based; settings: HCT-15, 48 h; method in brief: as §1
[7] = tested on: Calf thymus DNA; assay: Binding affinity to calf thymus DNA assessed as increase in relative viscosity of DNA-compound complex at 5 uM by viscometry; type: nucleic-acid assay; settings: Bos taurus
Method in brief: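 Viscosity titration of test compound (5 µM) into CT-DNA (50 µM) in 100 mM Tris-HCl pH 7.0. Rolling-ball viscometer, ball fall time read at angles of 20° to 70°, Peltier-held temperature, viscosity calculated at 25 °C.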

Row | SMILES | IC50 [1] [µM] | IC50 [2] [µM] | IC50 [3] [µM] | IC50 [4] [µM] | IC50 [5] [µM] | IC50 [6] [µM] | Activity [7]
1 | COC(=O)Nc1nc2cc(C(=O)c3cccs3)ccc2[nH]1 [NOCODAZOLE] | 1.84 | 1.06 | 1.14 | 0.91 |  |  | 
2 | COc1ccc2cc(-c3nc4ncc(Br)cc4[nH]3)c3cc(OC)c(OC)cc3c2c1 | 11.3 | > 20 | > 20 | > 20 | 7.91 | > 20 | 
3 | COc1ccc2nc(-c3cc4cc(OC)c(OC)cc4c4cc(OC)c(OC)cc34)[nH]c2c1 | 13.1 | 8.91 | > 20 | 9.98 | 11.5 | 10.2 | 
4 | COc1cccc2c1C(=O)c1c(O)c3c(c(O)c1C2=O)C[C@@](O)(C(=O)CO)C[C@@H]3O[C@H]1C[C@H](N)[C@H](O)[C@H](C)O1 [DOXORUBICIN] |  |  | 1.91 |  |  |  | Active
5 | COc1cc2cc(-c3nc4cc(Cl)ccc4n3Cc3ccccc3)c3cc(OC)c(OC)cc3c2cc1OC | 11.5 | > 20 | > 20 | 17.3 | > 20 | 10.3 | 
6 | COc1cc2cc(-c3nc4ccc(C(=O)O)cc4[nH]3)c3cc(OC)c(OC)cc3c2cc1OC | 10.2 | 9.92 | 12.7 | 10.6 | > 20 | 8.34 | 
7 | COc1cc2cc(-c3nc4ccccc4[nH]3)c3cc(OC)c(OC)cc3c2cc1OC | 12.8 | > 20 | 18.9 | > 20 | > 20 | > 20 | 
8 | CN1CCN(c2ccc3[nH]c(-c4ccc5[nH]c(-c6ccc(O)cc6)nc5c4)nc3c2)CC1 |  |  |  |  |  |  | inactive
9 | COC(=O)c1ccc2nc(-c3cc4cc(OC)c(OC)cc4c4cc(OC)c(OC)cc34)[nH]c2c1 | 16.7 | > 20 | 17.2 | > 20 | > 20 | > 20 | 
10 | O=c1[nH]cc(F)c(=O)[nH]1 [FLUOROURACIL] |  | 8.62 | 2.18 |  |  |  | 
11 | COc1ccc2cc(-c3nc4ccccc4[nH]3)c3cc(OC)c(OC)cc3c2c1 | > 20 | > 20 | 17.2 | > 20 | 11.4 | > 20 | 
12 | COc1cc2cc(-c3nc4cc(Cl)ccc4n3Cc3cc(C)cc(C)c3)c3cc(OC)c(OC)cc3c2cc1OC | 12.8 | > 20 | > 20 | 16.5 | > 20 | 15.6 | 
13 | COc1cc2cc(-c3nc4ccc(C)cc4[nH]3)c3cc(OC)c(OC)cc3c2cc1OC | > 20 | > 20 | 8.21 | > 20 | > 20 | > 20 | 
14 | COc1cc2cc(-c3nc4ncc(Br)cc4[nH]3)c3cc(OC)c(OC)cc3c2cc1OC | > 20 | > 20 | 10 | > 20 | > 20 | > 20 | 
15 | COc1ccc2cc(-c3nc4cc(Cl)ccc4n3Cc3ccccc3)c3cc(OC)c(OC)cc3c2c1 | > 20 | > 20 | > 20 | 7.2 | > 20 | 14.1 | 
16 | CC[n+]1c(-c2ccccc2)c2cc(N)ccc2c2ccc(N)cc21 |  |  |  |  |  |  | Active
17 | COc1ccc2cc(-c3nc4ccc(Cl)cc4[nH]3)c3cc(OC)c(OC)cc3c2c1 | 7.24 | 11.3 | > 20 | > 20 | 14.2 | > 20 | Active
18 | COc1cc2cc(-c3nc4ccc(Cl)cc4[nH]3)c3cc(OC)c(OC)cc3c2cc1OC | 18.9 | > 20 | > 20 | 9.42 | > 20 | > 20 | 
19 | COc1cc2cc(-c3nc4cc(C)cc(C)c4[nH]3)c3cc(OC)c(OC)cc3c2cc1OC | 18.3 | > 20 | > 20 | > 20 | 7.15 | > 20 | 
20 | COc1cc2cc(-c3nc4ccc(F)cc4[nH]3)c3cc(OC)c(OC)cc3c2cc1OC | 14.6 | > 20 | > 20 | > 20 | 10.8 | 9.42 | 
21 | COc1cc2cc(-c3nc4ccc(Br)cc4[nH]3)c3cc(OC)c(OC)cc3c2cc1OC | 15.7 | > 20 | > 20 | 15.1 | > 20 | > 20 | 
